Reference: ChEMBL document CHEMBL4219191, “Discovery of new A- and B-type laxaphycins with synergistic anticancer activity” (Bioorg Med Chem, 2018)
Starred links: 1 amine or outer side, 2 acyl side, 3 side chain; linkers in the order of their positions; H or OH if unused. Non-standard residues stand in square brackets, D forms with d. Residues, ends and D or L forms follow the SMILES beside them. dβ3hAhp = CCCCC[C@H](CC(=O)[*:2])N[*:1]; d(aIle) = CC[C@H](C)[C@@H](N)C(=O)O; Hyp = O=C(O)[C@@H]1C[C@@H](O)CN1; X1 = C/C=C(/N[*:1])C(=O)[*:2]; hSer = N[C@@H](CCO)C(=O)O

Tests used:
HCT-116 [1] = test: Antiproliferative activity against human HCT116 cells after 48 hrs by MTT assay; assay type: functional, cell-based; conditions: HCT-116, 48 h
In short: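 HCT116 cells grown in DMEM with 10% FBS at 37 °C under 5% CO2. 10,000 cells per well were seeded and treated 24 h later with a concentration series in DMSO (0.5%). After 48 h more, MTT viability was read. Run in triplicate; IC50 by nonlinear regression.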

HCT-116 [2] = test: Synergistic antiproliferative activity against human HCT116 cells assessed as combination index at 1 uM after 48 hrs in presence of 32 uM laxaphycin A by MTT assay; assay type: functional
HCT-116 [3] = test: Synergistic antiproliferative activity against human HCT116 cells assessed as combination index at 0.32 uM after 48 hrs in presence of 10 uM laxaphycin A by MTT assay; assay type: functional
HCT-116 [4] = test: Synergistic antiproliferative activity against human HCT116 cells assessed as combination index at 0.1 uM after 48 hrs in presence of 3.2 uM laxaphycin A by MTT assay; assay type: functional
HCT-116 [5] = test: Synergistic antiproliferative activity against human HCT116 cells assessed as combination index at 0.032 uM after 48 hrs in presence of 1 uM laxaphycin A by MTT assay; assay type: functional
HCT-116 [6] = test: Synergistic antiproliferative activity against human HCT116 cells assessed as combination index at 32 uM after 48 hrs in presence of 320 uM laxaphycin A by MTT assay; assay type: functional
HCT-116 [7] = test: Synergistic antiproliferative activity against human HCT116 cells assessed as combination index at 10 uM after 48 hrs in presence of 100 uM laxaphycin A by MTT assay; assay type: functional
HCT-116 [8] = test: Synergistic antiproliferative activity against human HCT116 cells assessed as combination index at 3.2 uM after 48 hrs in presence of 32 uM laxaphycin A by MTT assay; assay type: functional
HCT-116 [9] = test: Synergistic antiproliferative activity against human HCT116 cells assessed as combination index at 1 uM after 48 hrs in presence of 10 uM laxaphycin A by MTT assay; assay type: functional
HCT-116 [10] = test: Synergistic antiproliferative activity against human HCT116 cells assessed as combination index at 0.32 uM after 48 hrs in presence of 3.2 uM laxaphycin A by MTT assay; assay type: functional
HCT-116 [11] = test: Synergistic antiproliferative activity against human HCT116 cells assessed as combination index at 0.1 uM after 48 hrs in presence of 1 uM laxaphycin A by MTT assay; assay type: functional
HCT-116 [12] = test: Synergistic antiproliferative activity against human HCT116 cells assessed as combination index at 10 uM after 48 hrs in presence of 1 uM laxaphycin B4 by MTT assay; assay type: functional
HCT-116 [13] = test: Synergistic antiproliferative activity against human HCT116 cells assessed as combination index at 32 uM after 48 hrs in presence of 1 uM laxaphycin B4 by MTT assay; assay type: functional
HCT-116 [14] = test: Synergistic antiproliferative activity against human HCT116 cells assessed as combination index at 10 uM after 48 hrs in presence of 0.32 uM laxaphycin B4 by MTT assay; assay type: functional
HCT-116 [15] = test: Synergistic antiproliferative activity against human HCT116 cells assessed as combination index at 3.2 uM after 48 hrs in presence of 0.1 uM laxaphycin B4 by MTT assay; assay type: functional
HCT-116 [16] = test: Synergistic antiproliferative activity against human HCT116 cells assessed as combination index at 1 uM after 48 hrs in presence of 0.032 uM laxaphycin B4 by MTT assay; assay type: functional
HCT-116 [17] = test: Synergistic antiproliferative activity against human HCT116 cells assessed as combination index at 320 uM after 48 hrs in presence of 32 uM laxaphycin B4 by MTT assay; assay type: functional
HCT-116 [18] = test: Synergistic antiproliferative activity against human HCT116 cells assessed as combination index at 100 uM after 48 hrs in presence of 10 uM laxaphycin B4 by MTT assay; assay type: functional
HCT-116 [19] = test: Synergistic antiproliferative activity against human HCT116 cells assessed as combination index at 32 uM after 48 hrs in presence of 3.2 uM laxaphycin B4 by MTT assay; assay type: functional
HCT-116 [20] = test: Synergistic antiproliferative activity against human HCT116 cells assessed as combination index at 3.2 uM after 48 hrs in presence of 0.32 uM laxaphycin B4 by MTT assay; assay type: functional
HCT-116 [21] = test: Synergistic antiproliferative activity against human HCT116 cells assessed as combination index at 1 uM after 48 hrs in presence of 0.1 uM laxaphycin B4 by MTT assay; assay type: functional

Compound `C/C=C1/NC(=O)[C@H](CCO)NC(=O)C[C@@H](CCCCC)NC(=O)CNC(=O)[C@H](CC(C)C)NC(=O)[C@@H]([C@@H](C)CC)NC(=O)[C@H](C(C)C)NC(=O)[C@@H](CC(C)C)NC(=O)[C@@H](Cc2ccccc2)NC(=O)[C@H](CCO)NC(=O)[C@@H]2C[C@@H](O)CN2C1=O` (cyclo(G[dβ3hAhp][hSer][X1][Hyp][hSer][dF][dL]V[d(aIle)]L)) has an IC50 (HCT-116 [1]) of 29 µM.
For `CCCCCCC[C@@H]1CC(=O)N[C@@H](C(C)C)C(=O)N[C@H]([C@@H](O)C(C)C)C(=O)N[C@@H](CCO)C(=O)N[C@H]([C@@H](O)C(C)C)C(=O)N[C@@H](CCC(N)=O)C(=O)N(C)[C@@H]([C@@H](C)CC)C(=O)N[C@H]([C@@H](O)C(N)=O)C(=O)N[C@@H]([C@@H](C)O)C(=O)N2C[C@H](O)C[C@H]2C(=O)N[C@H](CC(C)C)C(=O)N[C@@H]([C@@H](C)O)C(=O)N1`, the IC50 (HCT-116 [1]) was 1.7 µM, the CI (HCT-116 [2]) was 0.029 and the CI (HCT-116 [3]) was 0.063. It also gave a CI (HCT-116 [4]) of 0.121, a CI (HCT-116 [5]) of 5.267 and a CI (HCT-116 [6]) of 0.0002. The CI (HCT-116 [7]) was 0.0001, the CI (HCT-116 [8]) was 0.0005 and the CI (HCT-116 [9]) was 0.1157. It also gave a CI (HCT-116 [10]) of 0.2909 and a CI (HCT-116 [11]) of 0.2457.
`C/C=C1/NC(=O)[C@H](CCO)NC(=O)C[C@@H](CCCCC)NC(=O)CNC(=O)[C@H](CC(C)C)NC(=O)[C@@H]([C@@H](C)CC)NC(=O)[C@H]([C@@H](C)CC)NC(=O)[C@@H](CC(C)C)NC(=O)[C@@H](Cc2ccccc2)NC(=O)[C@H](CCO)NC(=O)[C@@H]2C[C@@H](O)CN2C1=O` [LAXAPHYCIN A] (cyclo(G[dβ3hAhp][hSer][X1][Hyp][hSer][dF][dL]I[d(aIle)]L)) showed a CI (HCT-116 [12]) of 0.1157, an IC50 (HCT-116 [1]) of 23 µM and a CI (HCT-116 [13]) of 0.029. It also gave a CI (HCT-116 [14]) of 0.063, a CI (HCT-116 [15]) of 0.121 and a CI (HCT-116 [16]) of 5.267. The CI (HCT-116 [17]) was 0.0002, the CI (HCT-116 [18]) was 0.0001 and the CI (HCT-116 [19]) was 0.0005. For the same compound, the CI (HCT-116 [20]) was 0.2909 and the CI (HCT-116 [21]) was 0.2457.
